Calls of active or inactive are those of the source. No cut-off for these calls is given here.
How the values were obtained:
Human alphaherpesvirus 1 [1] = experiment: Antiviral activity against acyclovir-resistant […] kinase-deficient HSV1 KOS infected in human HEL cells assessed as inhibition of virus-induced cytopathic effect after 3 days by MTS assay; assay type: functional, organism-based
How it was run: (§1)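 Confluent cell monolayers were infected with 100 CCID50 of virus and allowed 2 h adsorption at 37 °C. Virus was then removed and serial compound dilutions were added. Cultures were incubated at 37 °C for 3 days, until CPE was complete in the untreated virus control. EC50 was the concentration giving 50% inhibition of virus-induced CPE, by visual score or by MTS formazan cell viability.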

Escherichia coli = experiment: Antibacterial activity against Escherichia coli after 24 hrs by serial dilution method; assay type: functional
Human alphaherpesvirus 2 = experiment: Antiviral activity against Herpes simplex virus 2 G infected in human HEL cells assessed as inhibition of virus-induced cytopathic effect after 3 days by MTS assay; assay type: functional, organism-based; conditions: strain G; how it was run: as §1
Coxsackievirus B4 = experiment: Antiviral activity against Coxsackie virus B4 infected in african green monkey Vero cells assessed as inhibition of virus-induced cytopathic effect after 3 days by MTS assay; assay type: functional, organism-based; how it was run: as §1
Feline coronavirus = experiment: Antiviral activity against Feline caronavirus infected in […] cells assessed as inhibition of virus-induced cytopathic effect after 3 days by MTS assay; assay type: functional, organism-based; how it was run: as §1
[2] = system: Vesicular stomatitis virus; experiment: Antiviral activity against VSV infected in human HEL cells assessed as inhibition of virus-induced cytopathic effect after 3 days by MTS assay; assay type: functional, organism-based; how it was run: as §1
Vaccinia virus = experiment: Antiviral activity against Vaccinia virus infected in human HEL cells assessed as inhibition of virus-induced cytopathic effect after 3 days by MTS assay; assay type: functional, organism-based; conditions: Orthopoxvirus vaccinia; how it was run: as §1
Influenza B virus = experiment: Antiviral activity against influenza B virus infected in MDCK cells assessed as inhibition of virus-induced cytopathic effect after 3 days by MTS assay; assay type: functional, organism-based; how it was run: as §1
Staphylococcus aureus = experiment: Antibacterial activity against Staphylococcus aureus after 24 hrs by serial dilution method; assay type: functional
Human alphaherpesvirus 1 [3] = experiment: Antiviral activity against Herpes simplex virus 1 KOS infected in human HEL cells assessed as inhibition of virus-induced cytopathic effect after 3 days by MTS assay; assay type: functional, organism-based; how it was run: as §1
Influenza A virus [4] = experiment: Antiviral activity against influenza A virus H3N2 infected in MDCK cells assessed as inhibition of virus-induced cytopathic effect after 3 days by MTS assay; assay type: functional, organism-based; how it was run: as §1
[5] = system: Mammalian orthoreovirus 1; experiment: Antiviral activity against Reovirus 1 infected in african green monkey Vero cells assessed as inhibition of virus-induced cytopathic effect after 3 days by MTS assay; assay type: functional, organism-based; how it was run: as §1
Bacillus subtilis = experiment: Antibacterial activity against Bacillus subtilis after 24 hrs by serial dilution method; assay type: functional
Aspergillus niger = experiment: Antifungal activity against Aspergillus niger after 7 days by serial dilution method; assay type: functional
Candida albicans = experiment: Antifungal activity against Candida albicans after 48 hrs by serial dilution method; assay type: functional
How it was run: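 Serial compound dilutions in Sabouraud dextrose broth (tube dilution), incubated 37 °C for 48 h. MIC was read as the lowest concentration with no growth.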

Punta Toro virus = experiment: Antiviral activity against Punta toro virus infected in african green monkey Vero cells assessed as inhibition of virus-induced cytopathic effect after 3 days by MTS assay; assay type: functional, organism-based; how it was run: as §1
Sindbis virus = experiment: Antiviral activity against Simbidis virus infected in african green monkey Vero cells assessed as inhibition of virus-induced cytopathic effect after 3 days by MTS assay; assay type: functional, organism-based; how it was run: as §1
Influenza A virus [6] = experiment: Antiviral activity against influenza A virus H1N1 infected in MDCK cells assessed as inhibition of virus-induced cytopathic effect after 3 days by MTS assay; assay type: functional, organism-based; how it was run: as §1
Human respirovirus 3 = experiment: Antiviral activity against Parainfluenza 3 virus infected in african green monkey Vero cells assessed as inhibition of virus-induced cytopathic effect after 3 days by MTS assay; assay type: functional, organism-based; how it was run: as §1
Felid alphaherpesvirus 1 = experiment: Antiviral activity against Feline herpesvirus 1 infected in […] cells assessed as inhibition of virus-induced cytopathic effect after 3 days by MTS assay; assay type: functional, organism-based; how it was run: as §1

O=C(N/N=C/c1ccccc1Cl)c1cc([N+](=O)[O-])cc([N+](=O)[O-])c1
inhibition (Human alphaherpesvirus 1 [1]): inactive
MBC (Escherichia coli): >0.13 uM/ml
inhibition (Human alphaherpesvirus 2): inactive
inhibition (Coxsackievirus B4): inactive
inhibition (Feline coronavirus): inactive
inhibition [2]: inactive
inhibition (Vaccinia virus): inactive
inhibition (Influenza B virus): inactive
MBC (Staphylococcus aureus): >0.13 uM/ml
inhibition (Human alphaherpesvirus 1 [3]): inactive
inhibition (Influenza A virus [4]): inactive
inhibition [5]: inactive
MBC (Bacillus subtilis): 0.065 uM/ml
-logMIC (Aspergillus niger): 1.6
MFC (Aspergillus niger): >0.13 uM/ml
-logMIC (Candida albicans): 2.05
MFC (Candida albicans): >0.13 uM/ml
inhibition (Punta Toro virus): inactive
inhibition (Sindbis virus): inactive
inhibition (Influenza A virus [6]): inactive
inhibition (Human respirovirus 3): inactive
inhibition (Felid alphaherpesvirus 1): inactive

CCCCCCCCCCCC(=O)N/N=C/c1ccccc1Cl
inhibition (Human alphaherpesvirus 1 [1]): inactive
-logMIC (Escherichia coli): 1.8
MBC (Escherichia coli): 0.009 uM/ml
inhibition (Human alphaherpesvirus 2): inactive
inhibition (Coxsackievirus B4): inactive
inhibition (Feline coronavirus): inactive
inhibition [2]: inactive
inhibition (Vaccinia virus): inactive
inhibition (Influenza B virus): inactive
MBC (Staphylococcus aureus): >0.148 uM/ml
inhibition (Human alphaherpesvirus 1 [3]): inactive
inhibition (Influenza A virus [4]): inactive
inhibition [5]: inactive
MBC (Bacillus subtilis): 0.148 uM/ml
-logMIC (Aspergillus niger): 1.43
MFC (Aspergillus niger): >0.148 uM/ml
MFC (Candida albicans): >0.148 uM/ml
inhibition (Punta Toro virus): inactive
inhibition (Sindbis virus): inactive
inhibition (Influenza A virus [6]): inactive
inhibition (Human respirovirus 3): inactive
inhibition (Felid alphaherpesvirus 1): inactive

CCCCCCCCCCCCCCCC(=O)N/N=C/c1ccccc1
inhibition (Human alphaherpesvirus 1 [1]): inactive
MBC (Escherichia coli): >0.139 uM/ml
inhibition (Human alphaherpesvirus 2): inactive
inhibition (Coxsackievirus B4): inactive
inhibition (Feline coronavirus): inactive
inhibition [2]: inactive
inhibition (Vaccinia virus): inactive
inhibition (Influenza B virus): inactive
MBC (Staphylococcus aureus): >0.139 uM/ml
inhibition (Human alphaherpesvirus 1 [3]): inactive
inhibition (Influenza A virus [4]): inactive
inhibition [5]: inactive
MBC (Bacillus subtilis): 0.139 uM/ml
-logMIC (Aspergillus niger): 0.86
MFC (Aspergillus niger): >0.139 uM/ml
MFC (Candida albicans): >0.139 uM/ml
inhibition (Punta Toro virus): inactive
inhibition (Sindbis virus): inactive
inhibition (Influenza A virus [6]): inactive
inhibition (Human respirovirus 3): inactive
inhibition (Felid alphaherpesvirus 1): inactive

C/C=C/C=C/C(=O)N/N=C/c1ccccc1Cl
inhibition (Human alphaherpesvirus 1 [1]): inactive
MBC (Escherichia coli): 0.1 uM/ml
inhibition (Human alphaherpesvirus 2): inactive
inhibition (Coxsackievirus B4): inactive
inhibition (Feline coronavirus): inactive
inhibition [2]: inactive
inhibition (Vaccinia virus): inactive
inhibition (Influenza B virus): inactive
MBC (Staphylococcus aureus): >0.201 uM/ml
inhibition (Human alphaherpesvirus 1 [3]): inactive
inhibition (Influenza A virus [4]): inactive
inhibition [5]: inactive
MBC (Bacillus subtilis): 0.05 uM/ml
-logMIC (Aspergillus niger): 1.5
MFC (Aspergillus niger): >0.201 uM/ml
MFC (Candida albicans): >0.201 uM/ml
inhibition (Punta Toro virus): inactive
inhibition (Sindbis virus): inactive
inhibition (Influenza A virus [6]): inactive
inhibition (Human respirovirus 3): inactive
inhibition (Felid alphaherpesvirus 1): inactive

Cc1ccc(C(=O)N/N=C/c2ccccc2Cl)cc1
inhibition (Human alphaherpesvirus 1 [1]): inactive
MBC (Escherichia coli): 0.045 uM/ml
inhibition (Human alphaherpesvirus 2): inactive
inhibition (Coxsackievirus B4): inactive
inhibition (Feline coronavirus): inactive
inhibition [2]: inactive
inhibition (Vaccinia virus): inactive
inhibition (Influenza B virus): inactive
MBC (Staphylococcus aureus): 0.045 uM/ml
inhibition (Human alphaherpesvirus 1 [3]): inactive
inhibition (Influenza A virus [4]): inactive
inhibition [5]: inactive
MBC (Bacillus subtilis): 0.183 uM/ml
-logMIC (Aspergillus niger): 1.61
MFC (Aspergillus niger): 0.183 uM/ml
MFC (Candida albicans): >0.183 uM/ml
inhibition (Punta Toro virus): inactive
inhibition (Sindbis virus): inactive
inhibition (Influenza A virus [6]): inactive
inhibition (Human respirovirus 3): inactive
inhibition (Felid alphaherpesvirus 1): inactive

OC(Cn1cncn1)(Cn1cncn1)c1ccc(F)cc1F [FLUCONAZOLE]
-logMIC (Aspergillus niger): 2.64

— ChEMBL document CHEMBL1177846, “Benzylidene/2-chlorobenzylidene hydrazides: synthesis, antimicrobial activity, QSAR studies and antiviral evaluation” (Eur J Med Chem, 2010)
